PMC3063487 (Bioconjugate chemistry, 2011)
Several values for one entry are separate records, joined by “and”; a condition that tells them apart may be missing. Equal entries are not always repeated. Entries after “also recorded” stand apart in the source; their conditions may differ.

How the values were obtained:
[1] = Protein binding assay; assay type: in vitro ADME; details: bovine, dialyzed fetal bovine serum
[2] = system: NFκB-bla Raw 264.7 cells; assay: In vitro NFkB activation using NFκB-bla Raw 264.7 cells; assay type: cell-based, murine; details: Mus musculus, RAW264.7, 16 h; for EC50: read-out: EC50 NFkB-RAW; for maximal fold induction: read-out: Imax NFkB-RAW (RR)
Outline: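 NFκB-bla RAW 264.7 cells at 5×10^4 per well in OptiMEM with 0.5% dialyzed FBS, 0.1 mM non-essential amino acids, 1 mM pyruvate, 10 mM HEPES pH 7.3 and penicillin/streptomycin. Test compound came from 10 or 50 mM DMSO stocks, was serially diluted in DMSO, then in medium.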

[3] = system: murine primary BMDM; assay: In vitro cytokine induction in bone marrow derived macrophages; assay type: cell-based, mouse (C57BL/6); details: for EC50: Mus musculus, BMDM, 18 h, read-out: EC50 BMDM; for Imax BMDM (IL-6 ng/ml): maximum level of IL-6 induction, 18 hours
Outline: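 Bone marrow-derived macrophages from C57BL/6 mice at 5×10^4 cells per well. Cells were given serially diluted test compound, from 50–100 mM DMSO stocks, for 18 h at 37°C, 5% CO2. Supernatant IL-6 was measured by ELISA, detection limit 15 pg/mL. Curves were fitted by nonlinear regression to give EC50 and maximal IL-6 induction. Representative of two independent experiments.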

[4] = system: human B cells; assay: Human B cell proliferation; assay type: cell-based; details: human PBMC, four days
Outline: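 Human PBMC from blood-bank buffy coats, from three donors. Cells were labelled with 10 μM CFSE in saline for 10 min, washed, then exposed to 1 or 10 μM test compound for four days. Cells were surface-stained for CD19. Proliferation of the CD19-gated B cells was scored by flow cytometry as CFSE dilution. Representative of two independent experiments.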

[5] = Pharmacokinetic; assay type: in vivo, mouse (C57BL/6); details: for AUC: C57BL/6, mouse, iv, 500 nmol
[6] = Solubility study in deionized water; details: for Water Solubility: saturated solution in deionized water, osmometer
[7] = system: C57BL/6 mice; assay: Pharmacodynamic; assay type: in vivo, mouse (C57BL/6); details: 200 nmol i.v., all time points analyzed
Outline: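 Female C57BL/6 mice, 5 per group, received 200 nmol test compound intravenously. Sera were collected 2, 4, 6, 24 and 48 h after injection and held at −20°C. IL-6 and TNF-α were measured by Luminex bead assay, with detection limits of 5 and 10 pg/mL. Means ± SEM of five mice were compared with vehicle and unconjugated ligand by one-way ANOVA with Bonferroni post hoc test.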

[8] = system: dialyzed serum proteins; assay: Protein binding assay; assay type: in vitro ADME; details: rapid equilibrium dialysis, dialyzed fetal bovine serum, UV 282 nm
[9] = system: human PBMC; assay: Cytokine induction by human PBMC; assay type: cell-based; details: 1 or 10 μM, 18 hours

Row | Compound | fraction unbound [1] | EC50 [2] | maximal fold induction [2] | EC50 [3] | Imax BMDM (IL-6 ng/ml) [3] | B cell proliferation ([4]; 1 μM) | AUC ([5]; in vivo) | Water solubility (in words) ([6]; deionized water) | Water Solubility [6] | Serum cytokine levels (IL-6, TNF-α) compared to 1V136 [7] | B cell proliferation ([4]; 1 and 10 μM, three donors) | AUC ([5]; serum) | Protein Binding (%) [8] | Cytokine induction (IL-6, TNF-α) in human PBMC (in words) [9] | Maximum serum concentration compared to 1V136 ([5]; C57BL/6 mice, i.v. 500 nmol)
1 | COCCOc1nc(N)c2nc(O)n(Cc3ccccc3)c2n1 [Compound 1V136, 9-benzyl-8-hydroxy-2-(2-methoxyethoxy) adenine, reference compound] | 0.332 | 0.08 ± 0.01 µM | 3.56 ± 0.38 | 0.36 ± 0.09 µM | 3.32 ± 0.54 ng/mL | induced strong B cell proliferation | 1.62 µM·h | highly insoluble in aqueous solution | – | – | – | – | – | – | –
2 | COCCOc1nc(N)c2[nH]c(=O)n(Cc3ccc(C(=O)O)cc3)c2n1 [Compound 1V209, 4-{[6-Amino-2-(2-methoxyethoxy)-8-oxo-7H-purin-9(8H)-yl]methyl}benzoic Acid] | – | – | – | – | – | – | – | – | 35 ±1 mOsm/kg | – | – | – | – | – | –
3 | COCCOc1nc(N)c2nc(O)n(Cc3ccc(C(=O)NCCOCCOCCOCCOCCOCCOCCN=[N+]=[N-])cc3)c2n1 [Compound 1a, 4-((6-amino-8-hydroxy-2-(2-methoxyethoxy)-9H-purin-9-yl)methyl)-N-(20-azido-3,6,9,12,15,18-hexaoxaicosyl)benzamide] | – | 4.13 ± 0.97 µM | 2.9 ± 0.06 | 8.18 ± 1.91 µM | 2.60 ± 0.49 ng/mL | – | – | – | – | minimum induction of proinflammatory cytokines | – | – | – | – | –
4 | COCCOc1nc(N)c2nc(O)n(Cc3ccc(C(=O)NCCOCCOCCOCCOCCOCCOCCn4cc(CCC(=O)O)nn4)cc3)c2n1 [Compound 1b, 3-(1-(1-(4-((6-amino-8-hydroxy-2-(2-methoxyethoxy)-9H-purin-9-yl)methyl)phenyl)-1-oxo-5,8,11,14,17,20-hexaoxa-2-azadocosan-22-yl)-1H-1,2,3-triazol-4-yl)propanoic acid] | – | 4.99 ± 0.7 µM | 3.04 ± 0.23 | 10.6 ± 1.74 µM | 2.46 ± 0.36 ng/mL | – | – | – | 240 mOsm/kg and 240 ± 10 mOsm/kg | significantly less cytokine levels; also recorded: minimum induction of proinflammatory cytokines | minimally induced proliferation; also recorded: undetectable | 5.93 µM·h | – | – | –
5 | COCCOc1nc(N)c2nc(O)n(Cc3ccc(C(=O)NCCOCCOCCOCCOCCOCCOCCN)cc3)c2n1 [Compound 1c, 4-((6-amino-8-hydroxy-2-(2-methoxyethoxy)-9H-purin-9-yl)methyl)-N-(20-amino-3,6,9,12,15,18-hexaoxaicosyl)benzamide] | – | 1.19 ± 0.2 µM | 3.27 ± 0.39 | 3.9 ± 1.06 µM | 5.19 ± 1.96 ng/mL | – | – | – | – | significantly less cytokine levels; also recorded: minimum induction of proinflammatory cytokines | – | – | 51.3 ±6.4% | higher potencies than the corresponding compounds with carboxyl-terminals | –
6 | COCCOc1nc(N)c2nc(O)n(Cc3ccc(C(=O)NCCOCCOCCOCCOCCOCCOCCOCCOCCOCCOCCN=[N+]=[N-])cc3)c2n1 [Compound 2a, 4-((6-amino-8-hydroxy-2-(2-methoxyethoxy)-9H-purin-9-yl)methyl)-N-(32-azido-3,6,9,12,15,18,21,24,27,30-decaoxadotriacontyl)benzamide] | – | 5.91 ± 1.33 µM | 3.55 ± 0.14 | 6.93 ± 3.54 µM | 2.72 ± 0.34 ng/mL | – | – | – | – | minimum induction of proinflammatory cytokines | – | – | – | – | –
7 | COCCOc1nc(N)c2nc(O)n(Cc3ccc(C(=O)NCCOCCOCCOCCOCCOCCOCCOCCOCCOCCOCCn4cc(CCC(=O)O)nn4)cc3)c2n1 [Compound 2b, 3-(1-(1-(4-((6-amino-8-hydroxy-2-(2-methoxyethoxy)-9H-purin-9-yl)methyl)phenyl)-1-oxo-5,8,11,14,17,20,23,26,29,32-decaoxa-2-azatetratriacontan-34-yl)-1H-1,2,3-triazol-4-yl)propanoic acid] | – | 2.67 ± 0.75 µM | 3.15 ± 0.23 | 4.42 ± 1.18 µM | 2.79 ± 0.47 ng/mL | – | – | – | – | significantly less cytokine levels; also recorded: minimum induction of proinflammatory cytokines | minimally induced proliferation; also recorded: undetectable | – | – | – | –
8 | COCCOc1nc(N)c2nc(O)n(Cc3ccc(C(=O)NCCOCCOCCOCCOCCOCCOCCOCCOCCOCCOCCN)cc3)c2n1 [Compound 2c, 4-((6-amino-8-hydroxy-2-(2-methoxyethoxy)-9H-purin-9-yl)methyl)-N-(32-amino-3,6,9,12,15,18,21,24,27,30-decaoxadotriacontyl)benzamide] | – | 1.16 ± 0.39 µM | 3.23 ± 0.27 | 2.24 ± 0.33 µM | 2.89 ± 0.49 ng/mL | – | – | – | – | minimum induction of proinflammatory cytokines | – | – | 57.6 ± 1.2% | higher potencies than the corresponding compounds with carboxyl-terminals | –
9 | COCCOc1nc(N)c2nc(O)n(Cc3ccc(C(=O)NCCOCCOCCOCCOCCOCCOCCOCCOCCOCCOCCOCCOCCOCCOCCOCCOCCOCCOCCOCCN)cc3)c2n1 [Compound 3, 4-((6-amino-8-hydroxy-2-(2-methoxyethoxy)-9H-purin-9-yl)methyl)-N-(59-amino-3,6,9,12,15,18,21,24,27,30,33,36,39,42,45,48,51,54,57-nonadecaoxanonapentacontyl)benzamide] | – | 0.9 ± 0.29 µM | 3.58 ± 0.58 | 1.79 ± 0.77 µM | 4.10 ± 1.33 ng/mL | – | – | – | – | – | induced B cell proliferation only at 10 μM | 41.4 µM·h | 79.5 ± 1.35% | – | significantly higher maximum serum concentrations
